Experimental data from different studies.
Target: Casein kinase I isoform delta (CSNK1D, Homo sapiens, UniProt P48730)
One construct used (P48730 1-294): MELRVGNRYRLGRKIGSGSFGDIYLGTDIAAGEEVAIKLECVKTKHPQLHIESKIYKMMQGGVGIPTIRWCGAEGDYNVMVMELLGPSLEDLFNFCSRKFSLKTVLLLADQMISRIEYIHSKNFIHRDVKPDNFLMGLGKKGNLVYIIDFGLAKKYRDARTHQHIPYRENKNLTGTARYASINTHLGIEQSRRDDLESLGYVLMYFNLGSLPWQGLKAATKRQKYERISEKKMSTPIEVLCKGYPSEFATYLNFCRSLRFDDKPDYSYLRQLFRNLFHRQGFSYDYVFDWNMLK

| SMILES | test | setting | measurement | result |
| --- | --- | --- | --- | --- |
| CCCCC(=O)Nc1ccc(-c2ccc3ncn(CCC)c(=O)c3c2)cn1 | binding, competition with immobilised ligand | 0.5 µM | remaining binding | 87% |
| CC(C)S(=O)(=O)c1ccc2nccc(Nc3ccc4sc(C5CCCC5)nc4c3)c2c1 | enzyme activity, inhibitor | 1 µM | activity vs control | 105% |
| C=CC(=O)N1CCC([C@@H]2CCNc3c(C(N)=O)c(-c4ccc(Oc5ccccc5)cc4)nn32)CC1 | enzyme activity, inhibitor | 1 µM | inhibition | 8% |
| c1cc(-c2cnn3cc(-c4ccc(OCCN5CCCCC5)cc4)cnc23)ccn1 | binding, SPR | – | kon | 809000 M⁻¹ s⁻¹ |
| C#Cc1cnc(Nc2ccnc(CO)c2)nc1Nc1ccccc1S(C)(=O)=NC#N (stereo not drawn) | cell-free assay | 1 µM | remaining signal | 100% |
| Cc1ccc(NC(=O)c2ccnc(C(F)(F)F)c2)cc1-c1cc(OCCO)nc(N2CCOCC2)c1 | binding | 1 µM | remaining binding | 99% |
| N#Cc1ccc(NC(=O)Nc2ccccc2)cc1 | cell-free assay, competition with immobilised ligand | 25 µM | remaining binding | 100% |
| COc1ccc2oc(-c3ccc4nc(N)oc4c3)c/c(=N\c3ccccc3NC(=O)CCN)c2c1 | binding | 1 µM | remaining binding | 119% |
| CO[C@@H]1[C@H](N(C)C(=O)c2ccccc2)C[C@H]2O[C@]1(C)n1c3ccccc3c3c4c(c5c6ccccc6n2c5c31)C(=O)NC4 | enzyme activity, inhibitor | 1 µM | inhibition | 0% |
| COc1ccc2[nH]c3c4[nH]c5ccc(OC)cc5c4c4c(c3c2c1)C(=O)NC4=O | binding | 1 µM | remaining binding | 94% |
| c1cc(Nc2cc(C3CC3)n[nH]2)nc(Nc2ccc3nc[nH]c3c2)n1 | binding, SPR | – | kon | 335000 M⁻¹ s⁻¹ |
| C1=C/COCc2cc(ccc2OCCN2CCCC2)Nc2nccc(n2)-c2cccc(c2)COC/1 | binding | 0.1 µM | remaining binding | 100% |
